Assay [1] has as its system A2B1. Kind of assay: Cytotoxicity against mouse A2B1 cells after 24 to 96 hrs by MTS assay. It is filed as functional, cell-based. Summed up:
(§1)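 Mouse transgenic lines plated at 10^3 cells/well and left 24 h to attach. Drugs diluted in medium were added for 24 or 96 h. CellTiter 96 AQueous One (MTS) reagent was then added for 1 h at 37 °C, with absorbance read at 490 nm. Each condition was run in quintuplicate, and cytotoxicity was expressed as percent of controls.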

Assay [2] deals with B3. Kind of assay: Cytotoxicity against mouse B3 cells after 24 to 96 hrs by MTS assay. It is filed as functional, cell-based. Summed up: as §1
Assay [3] concerns yA3. The assay can be described thus: Induction apoptosis in mouse yA3 cells assessed as ROS production at 10 uM/L using DCFH-DA by flow cytometry relative to control. In kind it is functional, cell-based. Put shortly:
(§2)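 Transgenic mouse cells exposed to compound at 10 µmol/L. ROS generation was measured by flow cytometry using the probe DCFH-DA.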

The test system of assay [4] is yD1. The assay can be described thus: Induction apoptosis in mouse yD1 cells assessed as relative caspase activity at 10 uM/L after 2 hrs by rhodamine 110 fluorescence assay. In kind it is functional, cell-based. Summed up:
(§3)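 Cells were pretreated with compound (10 µmol/L) for 2 h. The cell-permeable caspase substrate (Asp)2-rhodamine 110 (10 µmol/L) was then added for 2 h more. Caspase cleavage releases fluorescent rhodamine 110, and the read-out was mean fluorescence.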

Assay [5] relates to yB8. Kind of assay: Induction apoptosis in mouse yB8 cells assessed as relative caspase activity at 10 uM/L after 2 hrs by rhodamine 110 fluorescence assay. In kind it is functional, cell-based. Summed up: as §3
Assay [6] concerns yA3. Kind of assay: Cytotoxicity against mouse yA3 cells after 24 to 96 hrs by MTS assay. In kind it is functional, cell-based. Put shortly:
as §1

Assay [7] has as its system B3. The assay can be described thus: Induction apoptosis in mouse B3 cells assessed as ROS production at 10 uM/L using DCFH-DA by flow cytometry relative to control. It is filed as functional, cell-based. Summed up:
as §2

For assay [8], the system named is Craf/Cmyc. The assay can be described thus: Induction apoptosis in mouse Craf/Cmyc cells assessed as ROS production at 10 uM/L using DCFH-DA by flow cytometry relative to control. In kind it is functional, cell-based. Summed up: as §2
Assay [9] relates to A2C12. Kind of assay: Cytotoxicity against mouse A2C12 cells after 24 to 96 hrs by MTS assay. It is filed as functional, cell-based. Summed up:
as §1

In assay [10] the test system is yB8. The assay can be described thus: Cytotoxicity against mouse yB8 cells after 24 to 96 hrs by MTS assay. In kind it is functional, cell-based. Summed up: as §1
In assay [11] the test system is B3. The assay can be described thus: Induction apoptosis in mouse B3 cells assessed as relative caspase activity at 10 uM/L after 2 hrs by rhodamine 110 fluorescence assay. It is filed as functional, cell-based. Put shortly: as §3
Assay [12] deals with yD12. Kind of assay: Induction apoptosis in mouse yD12 cells assessed as ROS production at 10 uM/L using DCFH-DA by flow cytometry relative to control. It is filed as functional, cell-based. Put shortly:
as §2

The test system of assay [13] is Craf/Cmyc. Kind of assay: Induction apoptosis in mouse Craf/Cmyc cells assessed as relative caspase activity at 10 uM/L after 2 hrs by rhodamine 110 fluorescence assay. In kind it is functional. Put shortly: as §3
Assay [14] deals with yA7. The assay can be described thus: Induction apoptosis in mouse yA7 cells assessed as ROS production at 10 uM/L using DCFH-DA by flow cytometry relative to control. In kind it is functional, cell-based. Summed up:
as §2

Assay [15] deals with yD1. Kind of assay: Induction apoptosis in mouse yD1 cells assessed as ROS production at 10 uM/L using DCFH-DA by flow cytometry relative to control. In kind it is functional, cell-based. Put shortly: as §2
In the next assay the test system is Nucleic Acid. The assay can be described thus: Binding affinity to salmon testes DNA by linear flow dichroism analysis. In kind it is nucleic-acid assay. Particulars: Salmonidae. Put shortly: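 Salmon testes DNA (1.9 × 10^-3 M) in ETN buffer (10 mM Tris, 10 mM NaCl, 1 mM EDTA, pH 7). Linear dichroism spectra were recorded at 25 °C over a range of [drug]/[DNA] ratios on a spectropolarimeter converted for LD.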

Assay [16] relates to yD12. Kind of assay: Cytotoxicity against mouse yD12 cells after 24 to 96 hrs by MTS assay. It is filed as functional, cell-based. Put shortly: as §1
Another assay relates to A-431. The assay can be described thus: Cytotoxicity against human A431 cells after 72 hrs by trypan blue assay. In kind it is functional, cell-based. Particulars: A-431, 72 h. Put shortly: (§4)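 A-431, HeLa and HL-60 cells at 4×10^4 per well, incubated 24 h. HeLa and A-431 then received fresh medium. Graded compound concentrations were added for a further 72 h at 37 °C, 5% CO2. Viability was counted by Trypan blue exclusion. IC50 is the concentration giving 50% reduction in cell number versus control: ≥3 independent experiments, triplicate samples, mean ± SD.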

The test system of assay [17] is Craf/Cmyc. The assay can be described thus: Cytotoxicity against mouse Craf/Cmyc cells after 24 to 96 hrs by MTS assay. In kind it is functional, cell-based. Summed up:
as §1

A further assay has as its system HeLa. Kind of assay: Cytotoxicity against human HeLa cells after 72 hrs by trypan blue assay. In kind it is functional, cell-based. Put shortly:
as §4

The test system of assay [18] is A2B1. Kind of assay: Induction apoptosis in mouse A2B1 cells assessed as ROS production at 10 uM/L using DCFH-DA by flow cytometry relative to control. It is filed as functional, cell-based. Summed up:
as §2

The species entered for assay [19] is Mus musculus. Kind of assay: Induction apoptosis in mouse betaD5 cells assessed as ROS production at 10 uM/L using DCFH-DA by flow cytometry relative to control. It is filed as functional, cell-based. Put shortly:
as §2

Assay [20] deals with DNA topoisomerase 2-alpha (Homo sapiens) (UniProt P11388). The assay can be described thus: Inhibition of human recombinant topoisomerase 2alpha-mediated relaxation of supercoiled pBR322 after 60 mins using ethidium bromide staining by agarose gel electrophoresis. Put shortly: (§5)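 Supercoiled pBR322 (0.25 µg) with 1 U human recombinant topoisomerase IIα and test compound, 60 min at 37 °C in 20 µl reaction buffer. Stopped with SDS/bromophenol blue/glycerol plus 50 µg/mL proteinase K, 30 min at 37 °C. Separated on 1% agarose at room temperature, ethidium bromide stained (1 µg/mL, TAE), UV-visualized.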

For assay [21], the system named is A2B1. The assay can be described thus: Induction apoptosis in mouse A2B1 cells assessed as relative caspase activity at 10 uM/L after 2 hrs by rhodamine 110 fluorescence assay. It is filed as functional, cell-based. Put shortly:
as §3

For assay [22], the system named is A2C12. Kind of assay: Induction apoptosis in mouse A2C12 cells assessed as ROS production at 10 uM/L using DCFH-DA by flow cytometry relative to control. It is filed as functional, cell-based. Put shortly: as §2
Assay [23] is filed under the species Mus musculus. The assay can be described thus: Induction apoptosis in mouse betaD5 cells assessed as relative caspase activity at 10 uM/L after 2 hrs by rhodamine 110 fluorescence assay. It is filed as functional, cell-based. Summed up: as §3
Assay [24] is filed under the species Mus musculus. Kind of assay: Cytotoxicity against mouse betaD5 cells after 24 to 96 hrs by MTS assay. In kind it is functional, cell-based. Summed up: as §1
The species entered for assay [25] is Mus musculus. The assay can be described thus: Induction apoptosis in mouse betaD10 cells assessed as ROS production at 10 uM/L using DCFH-DA by flow cytometry relative to control. It is filed as functional, cell-based. Put shortly:
as §2

For assay [26], the system named is HUVEC. Kind of assay: Antiangiogenic activity in HUVEC cocultured with human PaSMC assessed as inhibition of capillary-like network formation up to 200 nM after 72 hrs. It is filed as functional, cell-based. Put shortly: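 Primary HUVEC (passage 5, retrovirally labelled with RFP) and pulmonary artery vSMC (passage 5) co-seeded at 5×10^4 PaSMC plus 10×10^3 HUVEC per well in EGM-2, briefly spun at 200 g, attached 3 h. Compounds were then added at final 2–200 nM, two replicates per concentration. Networks formed over 72 h at 37 °C, 5% CO2, followed by automated imaging and image analysis of tube formation.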

The next assay deals with HL-60. The assay can be described thus: Cytotoxicity against human HL60 cells after 72 hrs by trypan blue assay. It is filed as functional, cell-based. Particulars: HL-60, 72 h. Summed up: as §4
The subject of assay [27] is yA7. The assay can be described thus: Cytotoxicity against mouse yA7 cells after 24 to 96 hrs by MTS assay. It is filed as functional, cell-based. Put shortly:
as §1

In assay [28] the target is DNA topoisomerase 2-alpha (Homo sapiens) (UniProt P11388). The assay can be described thus: Inhibition of human recombinant topoisomerase 2alpha-mediated relaxation of supercoiled pBR322 at 100 uM after 60 mins using ethidium bromide staining by agarose gel electrophoresis. Summed up:
as §5

The species entered for assay [29] is Mus musculus. Kind of assay: Induction apoptosis in mouse betaD10 cells assessed as relative caspase activity at 10 uM/L after 2 hrs by rhodamine 110 fluorescence assay. It is filed as functional, cell-based. Put shortly: as §3
For assay [30], the system named is yD12. Kind of assay: Induction apoptosis in mouse yD12 cells assessed as relative caspase activity at 10 uM/L after 2 hrs by rhodamine 110 fluorescence assay. It is filed as functional, cell-based. Put shortly: as §3
Assay [31] deals with A2C12. Kind of assay: Induction apoptosis in mouse A2C12 cells assessed as relative caspase activity at 10 uM/L after 2 hrs by rhodamine 110 fluorescence assay. In kind it is functional, cell-based. Put shortly:
as §3

For a further assay, the species on record is Bos taurus. Kind of assay: Inhibition of calf thymus topoisomerase 1-mediated relaxation of supercoiled pBR322 at 100 uM after 60 mins using ethidium bromide staining by agarose gel electrophoresis. Put shortly:
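Supercoiled pBR322 (0.25 µg) with 2 U calf thymus topoisomerase I and test compound, 60 min at 37 °C in 20 µl reaction buffer. Stopped with SDS/bromophenol blue/glycerol plus 50 µg/mL proteinase K, 30 min at 37 °C. Run on 1% agarose at room temperature, stained with ethidium bromide 1 µg/mL in TAE, imaged under UV.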

Assay [32] relates to yA7. Kind of assay: Induction apoptosis in mouse yA7 cells assessed as relative caspase activity at 10 uM/L after 2 hrs by rhodamine 110 fluorescence assay. In kind it is functional, cell-based. Summed up: as §3
The subject of assay [33] is yB8. The assay can be described thus: Induction apoptosis in mouse yB8 cells assessed as ROS production at 10 uM/L using DCFH-DA by flow cytometry relative to control. In kind it is functional, cell-based. Summed up:
as §2

Assay [34] is filed under the species Mus musculus. Kind of assay: Cytotoxicity against mouse betaD10 cells after 24 to 96 hrs by MTS assay. It is filed as functional, cell-based. Summed up:
as §1

Assay [35] deals with yA3. The assay can be described thus: Induction apoptosis in mouse yA3 cells assessed as relative caspase activity at 10 uM/L after 2 hrs by rhodamine 110 fluorescence assay. It is filed as functional, cell-based. Summed up: as §3
Assay [36] relates to HUVEC. The assay can be described thus: Antiangiogenic activity in HUVEC cocultured with human PaSMC assessed as inhibition of capillary-like network formation at 25 nM after 72 hrs. In kind it is functional, cell-based. Put shortly: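 RFP-expressing HUVEC (early passage, passage 5) co-seeded with pulmonary artery vSMC (5×10^4 PaSMC plus 10×10^3 HUVEC per well) in EGM-2, briefly spun at 200 g and allowed to attach for 3 h. Compounds were added at final 2–200 nM, two replicates per concentration, at 37 °C, 5% CO₂. Network was imaged at 72 h with automated imaging, and tube length was quantified by image analysis.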

Molecules are shown by their SMILES. Activity calls are given as the source filed them. The calls are words filed in the database; no cut-off is given here.

Chain of DNA topoisomerase 2-alpha (Homo sapiens) (P11388 whole entry): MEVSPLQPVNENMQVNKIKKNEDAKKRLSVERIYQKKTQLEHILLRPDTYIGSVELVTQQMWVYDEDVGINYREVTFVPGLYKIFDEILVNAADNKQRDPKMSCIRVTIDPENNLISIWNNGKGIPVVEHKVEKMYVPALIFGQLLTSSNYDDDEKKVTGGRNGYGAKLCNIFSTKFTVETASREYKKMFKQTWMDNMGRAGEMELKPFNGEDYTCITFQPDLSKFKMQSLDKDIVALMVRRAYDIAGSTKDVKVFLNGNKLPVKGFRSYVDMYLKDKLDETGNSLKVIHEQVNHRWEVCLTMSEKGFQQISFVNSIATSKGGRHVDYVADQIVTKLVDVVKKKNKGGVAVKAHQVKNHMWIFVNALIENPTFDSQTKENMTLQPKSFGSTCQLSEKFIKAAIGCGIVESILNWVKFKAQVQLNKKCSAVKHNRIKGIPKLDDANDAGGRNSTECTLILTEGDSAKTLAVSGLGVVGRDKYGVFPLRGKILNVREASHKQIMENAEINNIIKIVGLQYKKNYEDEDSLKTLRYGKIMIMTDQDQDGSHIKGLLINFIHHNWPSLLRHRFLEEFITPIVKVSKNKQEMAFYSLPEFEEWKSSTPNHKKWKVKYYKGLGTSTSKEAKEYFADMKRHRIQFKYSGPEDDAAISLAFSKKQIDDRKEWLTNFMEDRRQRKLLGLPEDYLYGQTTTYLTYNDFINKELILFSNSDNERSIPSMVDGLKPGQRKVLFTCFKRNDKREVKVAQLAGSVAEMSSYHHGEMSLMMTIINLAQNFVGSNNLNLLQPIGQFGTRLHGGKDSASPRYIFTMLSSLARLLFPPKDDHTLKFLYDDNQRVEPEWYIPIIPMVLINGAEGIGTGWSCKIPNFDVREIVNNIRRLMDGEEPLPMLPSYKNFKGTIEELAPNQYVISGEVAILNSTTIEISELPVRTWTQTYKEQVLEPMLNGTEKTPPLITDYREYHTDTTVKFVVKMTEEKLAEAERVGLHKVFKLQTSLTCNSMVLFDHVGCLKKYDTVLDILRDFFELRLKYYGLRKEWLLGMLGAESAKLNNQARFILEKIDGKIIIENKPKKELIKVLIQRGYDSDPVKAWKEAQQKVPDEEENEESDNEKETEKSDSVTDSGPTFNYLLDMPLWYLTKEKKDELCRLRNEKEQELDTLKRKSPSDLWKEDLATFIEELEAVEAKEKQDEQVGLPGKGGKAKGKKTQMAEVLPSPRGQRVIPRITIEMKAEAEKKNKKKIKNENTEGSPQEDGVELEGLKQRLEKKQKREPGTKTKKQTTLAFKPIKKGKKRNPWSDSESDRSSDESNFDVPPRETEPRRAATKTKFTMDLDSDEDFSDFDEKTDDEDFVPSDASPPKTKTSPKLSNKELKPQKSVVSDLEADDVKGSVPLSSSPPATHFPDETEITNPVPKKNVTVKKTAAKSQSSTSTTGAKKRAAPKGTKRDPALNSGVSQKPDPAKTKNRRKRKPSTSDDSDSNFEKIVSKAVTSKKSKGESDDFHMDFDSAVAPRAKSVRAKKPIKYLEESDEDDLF

Regarding `CC[C@@]1(OC(=O)NCCN2C(=O)CCSSCCC2=O)C(=O)OCc2c1cc1n(c2=O)Cc2cc3ccccc3nc2-1`, the result in the assay with A2B1 [1], with B3 [2], in the assay with yA3 [6], in the assay with A2C12 [9], in the assay with yB8 [10] and in the assay on yD12 [16] was Active. Further, the result (in the assay on Craf/Cmyc [17]; in the assay filed under Mus musculus [24]; in the assay on yA7 [27]; in [28]; in the assay listed under Mus musculus [34]) was Active. In addition, the result with yA3 [3], in the assay on yD1 [4], with yB8 [5], in the assay on B3 [7], in the assay on Craf/Cmyc [8] and in the assay with B3 [11] was inactive. The outcome in the assay on yD12 [12], with Craf/Cmyc [13], in the assay with yA7 [14], with yD1 [15], in the assay on Nucleic Acid and in the assay with A2B1 [18] was inactive. The result in the assay filed under Mus musculus [19], with A2B1 [21], with A2C12 [22], in the assay listed under Mus musculus [23], in the assay filed under Mus musculus [25] and with HUVEC [26] was inactive. Further, the outcome in the assay filed under Mus musculus [29], in the assay with yD12 [30], in the assay on A2C12 [31], in the assay filed under Bos taurus, with yA7 [32] and in the assay with yB8 [33] was inactive. For the same compound, in the assay on yA3 [35], the outcome was inactive. Moreover, the IC50 in the assay on A-431 stood at 2970 nM; with HeLa, 12000 nM; in the assay on HL-60, 8100 nM. The Activity result in [20] is “Dose-dependent effect”.

As to `CC[C@@]1(O)C(=O)OCc2c1cc1n(c2=O)Cc2cc3ccccc3nc2-1` [CAMPTOTHECIN], in the assay on HUVEC [36], the inhibition entry is “Active”. Also, the 50% inhibitory concentration (IC50) is 11 nM in the assay with A-431, 8.9 nM in the assay with HeLa and 17 nM in the assay on HL-60.

For the origin of these results see ChEMBL document CHEMBL1629436, “Synthesis and biological evaluation of new camptothecin derivatives obtained by modification of position 20” (Bioorg Med Chem, 2010).
